The conditions of data set [1]: patients with severe renal impairment (CrCL of 15 mL/min) compared with healthy participants; cited from earlier work.
The format of data set [2] is in vivo, human. As to conditions: for AUC / AUC(0-t) / AUC(0-inf) / Cmax / Tmax / half-life: human, plasma, po, 60 mg; for AUC: AUC96, single oral 60 mg; for AUC / AUC(0-t) / AUC(0-inf) / Cmax / %Urt (percentage dose recovered in urine) / CLT/F (apparent total body clearance): adjusted geometric mean (%CV); for AUC(0-t): AUCt; for AUC(0-t) / AUC(0-inf) / Cmax / Tmax / half-life / %Urt (percentage dose recovered in urine) / CLT/F (apparent total body clearance): single oral 60 mg; for Cmax: n = 8; for Tmax: median (minimum–maximum); for half-life: T½ (terminal plasma half-life), mean (SD). The gist of the method: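 There were three eGFR-defined groups (MDRD; n = 8 each, matched by age, weight and sex). Each participant received one oral 60 mg dose after a standard meal, with serial plasma and urine collection. Plasma concentrations were measured by validated LC-MS/MS. Urine recovery was the sum of concentration × urine volume per collection interval, expressed as % of dose. CLT/F came from plasma concentration-time data. Values are adjusted geometric mean (%CV).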

A short description of data set [3]: Milvexian plasma protein binding by LC-MS/MS. As to conditions: adjusted geometric mean (%CV); for fraction unbound: human, plasma, %fu (fraction of unbound drug). Format: in vitro ADME, human. The gist of the method: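 The severe group had eGFR < 30 mL/min/1.73 m2 (MDRD) and no dialysis, and received a single oral 60 mg dose after a standard meal. A designated protein-binding blood sample was analysed for […] test compound by validated LC-MS/MS. Results were reported as adjusted geometric mean (%CV).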

A short description of data set [4]: Safety and tolerability. The class given is in vivo, human. Conditions: for Any AE / Headache / Somnolence: single oral 60 mg.
Data set [5] relates to aPTT. As to the kind of experiment: Activated partial thromboplastin time. The class given is in vivo, human. As to conditions: for aPTT percentage change from baseline at mean peak: single oral 60 mg. The gist of the method:
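Participants (n = 8 per group) were grouped by eGFR (MDRD formula): normal ≥ 90, moderate ≥ 30 to ≤ 59, or severe < 30 mL/min/1.73 m2 (not on dialysis). They were matched by age, body weight and sex. Each received a single oral dose of test compound after a standard meal. aPTT was an exploratory PD biomarker, measured by a validated central-laboratory assay. Baseline was predose Day 1.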

Data set [6] in a line: Linear regression of log-transformed PK parameters versus eGFR or CrCL. Format: in vivo, human. As to conditions: for increase in overall exposure: regression analysis.
The conditions of data set [7]: previous first-in-human study; cited from earlier work.
For data set [8] the following is noted: patients undergoing dialysis compared with healthy participants; cited from earlier work.
Where [9] appears, read: single dose 60 mg, all 24 participants.
Setting [10] is: moderate renal impairment, n = 8.
Setting [11] is: CrCL 30 vs CrCL 90 mL/min, CrCL-based regression.
The mark [12] stands for this setting: eGFR 15 vs eGFR 90 mL/min/1.73 m^2, eGFR-based regression.
Setting [13] is: eGFR 30 vs eGFR 90 mL/min/1.73 m^2, eGFR-based regression.

The values below come from publication PMC9553801 (Clinical Pharmacokinetics, 2022).

Several values for one entry are separate records, joined by “and”; a condition that tells them apart may be missing. Equal entries are not always repeated. Where two headings read alike, the source gives them in different places.

As for `COc1ccc(-n2nc(C(N)=O)c3c2C(=O)N(c2ccc(N4CCCCC4=O)cc2)CC3)cc1` [apixaban], the increase in exposure in data set [1] is recorded as 44%.
As usually defined, the AUC is concentration integrated over time. The low end stands for low exposure, the high end for high exposure. For orientation: AUC(0-t) means exposure summed from dosing to a finite time, without extrapolation to infinity. What is called AUC(0-inf) is total exposure, with the tail of the curve extrapolated. A higher AUC(0-inf) goes with more exposure. In general, Cmax refers to the peak of the concentration-time curve. One may read the Tmax as the time from dosing to the highest level. The half-life is the time in which the quantity being followed falls by half. High values mean slow loss, low ones fast loss. In general, fraction unbound refers to the share of the substance not bound to proteins or other matrix. `C[C@@H]1CCC[C@H](n2cnc(-c3cc(Cl)ccc3-n3cc(Cl)nn3)cc2=O)c2cc(ccn2)-c2c(cnn2C(F)F)NC1=O` [milvexian, Milvexian]: the results for the AUC in data set [2] (moderate renal impairment), in data set [2] (normal renal function) and in data set [2] (severe renal impairment) were 5020 ng·h/mL, 3880 ng·h/mL and 7170 ng·h/mL, respectively. Also, the AUC(0-t) in data set [2] (moderate renal impairment) was found to be 5000 ng·h/mL; in data set [2] (normal renal function), 3860 ng·h/mL; in data set [2] (severe renal impairment), 7090 ng·h/mL. Also, the AUC(0-inf) in data set [2] (moderate renal impairment) worked out at 5150 ng·h/mL; in data set [2] (normal renal function) it was 3920 ng·h/mL; in data set [2] (severe renal impairment), 7410 ng·h/mL. The Cmax in data set [2] (moderate renal impairment (eGFR ≥ 30 to ≤ 59)) was determined as 406 ng/mL; in data set [2] (normal renal function (eGFR ≥ 90)), 462 ng/mL; in data set [2] (severe renal impairment (eGFR < 30)), 462 ng/mL. For the same compound, the Tmax in data set [2] (moderate renal impairment) came out at 4.75 h; in data set [2] (normal renal function), 4.5 h; in data set [2] (severe renal impairment), 5 h. Besides, the half-life in data set [2] (moderate renal impairment) is 18 h; in data set [2] (normal renal function), 13.8 h; in data set [2] (severe renal impairment) it was 17.7 h. Besides, the “%Urt (percentage dose recovered in urine)” value was 7.64 (33) % in data set [2] (moderate renal impairment), 10.5 (45) % in data set [2] (normal renal function) and 3.14 (75) % in data set [2] (severe renal impairment). Also, the “CLT/F (apparent total body clearance)” value in data set [2] (moderate renal impairment) is 11.6 L/h and 11.6 (32) L/h; in data set [2] (normal renal function), 15.3 L/h and 15.3 (36) L/h; in data set [2] (severe renal impairment), 8.10 L/h and 8.10 (37) L/h. Further, the results for the fraction unbound in data set [3] (moderate renal impairment), in data set [3] (normal renal function) and in data set [3] (severe renal impairment) were 0.0881, 0.0885 and 0.084, respectively. Besides, in data set [3] (severe renal impairment), the “%Protein binding” value is 91.5 (1) %. This compound showed a participants reporting headache in data set [4] (setting [9]) of 8.3%. Moreover, the “participants reporting one AE” value in data set [4] (setting [9]) came out at 12.5%. Further, in data set [4] (setting [9]), the participants reporting somnolence worked out at 4.2%. In addition, the bleeding events entry in data set [4] (single dose 60 mg, all renal function groups) was “No bleeding events were reported”. For the same compound, the “Any AE” value is 1 (12.5) n (%) in data set [4] (setting [10]); 1 (12.5) n (%) in data set [4] (normal renal function, n = 8); 1 (12.5) n (%) in data set [4] (severe renal impairment, n = 8); 3 (12.5) n (%) in data set [4] (total, N = 24). In addition, the Headache is recorded as 1 (12.5) n (%) in data set [4] (setting [10]); 0 n (%) in data set [4] (normal renal function, n = 8); 1 (12.5) n (%) in data set [4] (severe renal impairment, n = 8); 2 (8.3) n (%) in data set [4] (total, N = 24). The Somnolence in data set [4] (setting [10]) was 0 n (%); in data set [4] (normal renal function, n = 8) it was 1 (12.5) n (%); in data set [4] (severe renal impairment, n = 8), 0 n (%); in data set [4] (total, N = 24), 1 (4.2) n (%). In addition, the “aPTT percentage change from baseline at mean peak” value in data set [5] (moderate renal impairment, 5 h postdose) was 97%; in data set [5] (normal renal function, 5 h postdose), 127%; in data set [5] (severe renal impairment, 6 h postdose), 100%. The “effect on aPTT” value in data set [5] (single oral dose, all renal function groups) is “concentration-dependent prolongation of aPTT”. Further, the “increase in AUCt” value in data set [6] (CrCL 15 vs CrCL 90 mL/min, CrCL-based regression) is listed as 49%; in data set [6] (setting [11]), 38%; in data set [6] (setting [12]) it was 50%; in data set [6] (setting [13]), 39%. The “increase in AUC∞” value was 40% in data set [6] (setting [11]), 54% in data set [6] (setting [12]) and 41% in data set [6] (setting [13]). The “increase in overall exposure” value in data set [6] (moderate renal impairment group) is on record as “approximately 40%”; in data set [6] (severe renal impairment group), ~50%. For the same compound, the renal excretion result in data set [7] is recorded as “below 20%”.
`O=C(NC[C@H]1CN(c2ccc(N3CCOCC3=O)cc2)C(=O)O1)c1ccc(Cl)s1` [rivaroxaban]: the increase in exposure in data set [8] is on record as 56%.
